# Assay results taken from ChEMBL document CHEMBL4480458, “Synthesis and Anti-inflammatory Evaluation of ( R)-, ( S)-, and (±)-Sanjuanolide Isolated from Dalea frutescens” (J Nat Prod, 2019).
# Activity calls are given as the source filed them. No cut-off for these calls is given here.
# Legend:
# Assay type in all cases: functional, cell-based
# RAW264.7 [1] = test: Antiinflammatory activity in mouse RAW264.7 cells assessed as inhibition of LPS-induced IL-6 production pretreated for 30 mins followed by LPS-stimulation and measured after 24 hrs by ELISA
# Procedure, shortened: (§1)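 RAW 264.7 cells were seeded at 400 000 per well in DMEM and held for 24 h at 37 °C, 5% CO2. They were pretreated 30 min with vehicle or compound at 1, 2.5, 5 or 10 μM, then stimulated with LPS at 0.5 μg/mL for 24 h. Supernatant cytokine was measured by ELISA. IC50 was taken from the concentration series, and significance was tested against LPS vehicle.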
# RAW264.7 [2] = test: Antiinflammatory activity in mouse RAW264.7 cells assessed as inhibition of LPS-induced TNFalpha production pretreated for 30 mins followed by LPS-stimulation and measured after 24 hrs by ELISA; procedure, shortened: as §1
# RAW264.7 [3] = test: Antiinflammatory activity in mouse RAW264.7 cells assessed as inhibition of LPS-induced TNFalpha mRNA expression pretreated for 30 mins followed by LPS-stimulation and measured after 24 hrs by trizol reagent based qRT-PCR analysis
# Procedure, shortened: (§2)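 RAW 264.7 macrophages were grown in DMEM with 10% FBS and penicillin/streptomycin at 37 °C, 5% CO2. Cells were plated at 7.0 × 10^5/plate and incubated overnight, then pretreated 30 min with compound at 2.5 or 10 μM before LPS at 1.0 μg/mL for 24 h. Total RNA was extracted and qPCR was run, with each gene normalized to β-actin. Values are % of LPS control, mean ± SEM of three independent experiments, Student's t test.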
# RAW264.7 [4] = test: Antiinflammatory activity in mouse RAW264.7 cells assessed as inhibition of LPS-induced […] mRNA expression pretreated for 30 mins followed by LPS-stimulation and measured after 24 hrs by trizol reagent based qRT-PCR analysis; procedure, shortened: as §2
# RAW264.7 [5] = test: Antiinflammatory activity in mouse RAW264.7 cells assessed as inhibition of LPS-induced COX2 mRNA expression pretreated for 30 mins followed by LPS-stimulation and measured after 24 hrs by trizol reagent based qRT-PCR analysis; procedure, shortened: as §2
# RAW264.7 [6] = test: Antiinflammatory activity in mouse RAW264.7 cells assessed as inhibition of LPS-induced ICAM1 mRNA expression pretreated for 30 mins followed by LPS-stimulation and measured after 24 hrs by trizol reagent based qRT-PCR analysis; procedure, shortened: as §2
# RAW264.7 [7] = test: Antiinflammatory activity in mouse RAW264.7 cells assessed as inhibition of LPS-induced IL1beta mRNA expression pretreated for 30 mins followed by LPS-stimulation and measured after 24 hrs by trizol reagent based qRT-PCR analysis; procedure, shortened: as §2
# RAW264.7 [8] = test: Antiinflammatory activity in mouse RAW264.7 cells assessed as inhibition of LPS-induced IL-6 mRNA expression pretreated for 30 mins followed by LPS-stimulation and measured after 24 hrs by trizol reagent based qRT-PCR analysis; procedure, shortened: as §2
IC50 (RAW264.7 [1]),IC50 (RAW264.7 [2]),Structure (SMILES),inhibition (RAW264.7 [1]),inhibition (RAW264.7 [2]),inhibition (RAW264.7 [3]),inhibition (RAW264.7 [4]),inhibition (RAW264.7 [5]),inhibition (RAW264.7 [6]),inhibition (RAW264.7 [7]),inhibition (RAW264.7 [8])
,,C=C(C)[C@@H](O)Cc1c(O)ccc(C(=O)/C=C/c2ccccc2)c1O,inactive,inactive,,,,,,
1.1 µM,1.2 µM,C=C(C)[C@H](O)Cc1c(O)ccc(C(=O)/C=C/c2ccccc2)c1O,,,Active,Active,Active,Active,Active,Active
1.1 µM,1.6 µM,C=C(C)C(O)Cc1c(O)ccc(C(=O)/C=C/c2ccccc2)c1O (racemic),,,Active,Active,Active,Active,Active,Active
